The source of these data is ChEMBL document CHEMBL5576157, “"Seasoning" antimalarial drugs' action: chloroquine bile salts as novel triple-stage antiplasmodial hits” (RSC Med Chem, 2024).

In one series the test system is Plasmodium berghei. In words: Antimalarial activity against Plasmodium berghei sporozoites expressing firefly luciferase infected in human Huh-7 cells assessed reduction in parasite growth at 10 uM preincubated for 1 hr followed by infection and measured after 48 hrs by luminescence analysis. The format is functional, organism-based. Conditions: time 49.0 hrs. Summed up:
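Huh-7 hepatoma cells were grown in RPMI with 10% FCS, non-essential amino acids, glutamine, penicillin/streptomycin and 10 mM HEPES pH 7, at 37 °C and 5% CO2. Cells were seeded at 1.2×10⁴/well the day before. Compound medium was added ~1 h before infection with firefly luciferase P. berghei sporozoites freshly dissected from mosquito salivary glands, then spun at 1700 g for 5 min. Parasite load was read at 48 h by lysate luminescence after luciferin addition.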

Series [1] deals with Plasmodium falciparum. Briefly: Antimalarial activity against blood stage chloroquine-sensitive Plasmodium falciparum 3D7 expressing GFP infected in erythrocytes assessed as reduction in parasitemia incubated for 72 hrs by flow cytometry analysis. In kind it is functional, organism-based. To be noted: 3D7, Erythrocyte. Summed up: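 Growth was read by flow cytometry on the GFP channel (488 nm excitation), counting 20,000–40,000 RBC per well. IC50 values were fitted from the curves and reported as the mean of at least three experiments, each in duplicate.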
For orientation: Flow cytometry measures light scatter and fluorescence of single cells or particles in a stream.

The subject of series [2] is Plasmodium falciparum. In words: Antimalarial activity against blood stage chloroquine-sensitive Plasmodium falciparum 3D7 expressing GFP infected in erythrocytes assessed as inhibition of parasite growth at 10 uM incubated for 72 hrs by flow cytometry analysis relative to control. In kind it is functional. Conditions: 3D7, Erythrocyte. In outline:
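Unsynchronized P. falciparum 3D7-GFP culture (0,6% hematocrit, 0,5% parasitaemia) was exposed to 10 µM compound for 72 h at 37 °C and 5% CO2. Growth was read by flow cytometry of GFP (Fl-1, 488 nm excitation), counting 20,000–40,000 erythrocytes per well.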

The test system of series [3] is Plasmodium falciparum. In words: Antimalarial activity against blood stage chloroquine-resistant Plasmodium falciparum Dd2 infected in erythrocytes assessed as reduction in parasitemia incubated for 72 hrs by flow cytometry analysis. The format is functional, organism-based. To be noted: Dd2, Erythrocyte.
A further series deals with Erythrocyte. In words: Hemolytic activity in RBC (unknown origin) assessed as hemolysis at 10 uM incubated for 1 hr by microplate reader assay. The format is toxicity, cell-based. Conditions: human. Summed up: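 Human blood had plasma removed by spinning. RBC were washed three times in 0.01 M PBS pH 7.4 and set to 6% hematocrit. They were mixed with an equal volume of compound at 20 µM in PBS with 1.3% DMSO and kept 1 h at 37 °C, then spun. Supernatant A450 was read. Hemolysis % was scaled between PBS/0.65% DMSO (negative) and 1% Triton X-100 (positive).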

Series [4] has as its system Plasmodium falciparum. In words: Antimalarial activity against stage III gametocytes of Plasmodium falciparum 3D7 expressing GFP infected erythrocytes assessed inhibition of gametocyte level at 10 uM after 72 hrs followed by compound washout and measured after 24 hrs by Giemsa-staining based microscopic analysis relative to control. In kind it is functional. To be noted: 3D7, Erythrocyte. Summed up:
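P. falciparum 3D7HT-GFP was sorbitol-synchronized, and schizonts were Percoll-purified and cultured at 3% hematocrit until stage III gametocytes appeared. Microcultures of 1 mL (1-2% gametocytemia, 2.5% hematocrit) got 10 µM compound or DMSO (<0.3%) for 72 h, then compound-free medium for 24 h. Stage IV/V gametocytes were counted per 3000 RBC on Giemsa smears, in duplicate by two microscopists. Inhibition = 100 − (treated/drug-free control ×100).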

Series [5] is described as follows: Stability of compound assessed as degradation temperature at 25 to 500 degreeC under N2 gas by thermogravimetric analysis. The format is physicochemical. In outline:
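Thermogravimetric analysis heated samples from 25 to 500 °C at 5 °C/min under N2 flowing at 50 mL·min⁻¹.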

Another series concerns Huh-7. In words: Cytotoxicity against human Huh-7 cells assessed as reduction in cell viability at 10 uM by AlamarBlue assay. In kind it is toxicity, cell-based. Conditions: huh-7, 10 µM. In outline:
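Huh-7 hepatoma cells were cultured in RPMI with 10% FCS, non-essential amino acids, glutamine, penicillin/streptomycin and 10 mM HEPES pH 7, at 37 °C and 5% CO2, within the liver-stage infection setup. Viability was read by AlamarBlue following the manufacturer's protocol.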
Background: Alamar Blue is a resazurin reagent that responds to reducing activity.

Activity calls are given as the source filed them. The rule behind the calls is not given here.

In the case of `COc1cc(NC(C)CCCN)c2ncccc2c1.C[C@H](CCC(=O)O)[C@H]1CC[C@H]2[C@@H]3CC[C@@H]4C[C@H](O)CC[C@]4(C)[C@H]3CC[C@]12C` [listing 1 of 2 here], the outcome in the series on Plasmodium berghei was Active.

In the case of `COc1cc(NC(C)CCCN)c2ncccc2c1.O=P(O)(O)O.O=P(O)(O)O` (centres undefined) [PRIMAQUINE PHOSPHATE], the IC50 (as a rule, the concentration at which inhibition is half-maximal) was 415 nM in the series on Plasmodium falciparum [1] and 464 nM in the series with Plasmodium falciparum [3]. Besides, the inhibition – broadly, the drop in the measured response relative to a control, in per cent – at 10 µM with Plasmodium falciparum [2] came to 83%; with Plasmodium falciparum [4], 93%. Further, the Activity entry in the series with Erythrocyte is “Non-Toxic”.

As to `C[C@H](CCC(=O)O)[C@H]1CC[C@H]2[C@@H]3CC[C@@H]4C[C@H](O)CC[C@]4(C)[C@H]3C[C@H](O)[C@]12C` [DEOXYCHOLIC ACID], the T in series [5] stood at 357 °C. Moreover, the Activity entry in the series on Erythrocyte is recorded as “Non-Toxic”. In the series on Plasmodium falciparum [4], this compound gave an inhibition at 10 µM of 42%.

On to `C[C@H](CCC(=O)O)[C@H]1CC[C@H]2[C@@H]3[C@H](O)C[C@@H]4C[C@H](O)CC[C@]4(C)[C@H]3C[C@H](O)[C@]12C` [CHOLIC ACID], for which the T in series [5] stood at 360 °C. Further, in the series with Erythrocyte, the Activity entry is reported as “Non-Toxic”. In the series with Plasmodium falciparum [4], this compound yielded an inhibition at 10 µM of 39%.

For the compound `COc1cc(NC(C)CCCN)c2ncccc2c1.C[C@H](CCC(=O)O)[C@H]1CC[C@H]2[C@@H]3[C@H](O)C[C@@H]4C[C@H](O)CC[C@]4(C)[C@H]3C[C@H](O)[C@]12C`, the half-inhibitory concentration (IC50) in the series with Plasmodium falciparum [1] is 589 nM. Also, the figures for the inhibition at 10 µM in the series with Plasmodium falciparum [2] and with Plasmodium falciparum [4] were 82% and 91%, respectively. For the same compound, the T in series [5] came out at 359 °C. The Activity result with Huh-7 and in the series on Erythrocyte was “Non-Toxic” each time.

Take `CCN(CC)CCCC(C)Nc1ccnc2cc(Cl)ccc12.C[C@H](CCC(=O)O)[C@H]1CC[C@H]2[C@@H]3CC[C@@H]4C[C@H](O)CC[C@]4(C)[C@H]3CC[C@]12C` [listing 1 of 2 here]: in the series with Plasmodium berghei, the result was Active.

Take `C[C@H](CCC(=O)NCC(=O)O)[C@H]1CC[C@H]2[C@@H]3[C@H](O)C[C@@H]4C[C@H](O)CC[C@]4(C)[C@H]3C[C@H](O)[C@]12C` [GLYCOCHOLIC ACID]: the T in series [5] turned out to be 328 °C. For the same compound, the Activity entry with Erythrocyte is “Non-Toxic”. The compound further yielded an inhibition at 10 µM in the series on Plasmodium falciparum [4] of 41%.

For `CCN(CC)CCCC(C)Nc1ccnc2cc(Cl)ccc12.O=P(O)(O)O.O=P(O)(O)O` (centres undefined) [CHLOROQUINE PHOSPHATE], the inhibition at 10 µM turned out to be 98% in the series with Plasmodium falciparum [2] and 72% in the series with Plasmodium falciparum [4]. For the same compound, the Activity entry with Erythrocyte is listed as “Non-Toxic”.

As for `COc1cc(NC(C)CCCN)c2ncccc2c1.C[C@H](CCC(=O)O)[C@H]1CC[C@H]2[C@@H]3CC[C@@H]4C[C@H](O)CC[C@]4(C)[C@H]3CC[C@]12C` [listing 2 of 2 here], the 50% inhibitory concentration (IC50) with Plasmodium falciparum [1] turned out to be 424 nM. Moreover, the values for the inhibition at 10 µM in the series with Plasmodium falciparum [2] and with Plasmodium falciparum [4] were 82% and 83%, respectively. The T in series [5] is 253 °C. The Activity entry in the series with Huh-7 and in the series on Erythrocyte was “Non-Toxic” each time.

As to `CCN(CC)CCCC(C)Nc1ccnc2cc(Cl)ccc12.C[C@H](CCC(=O)O)[C@H]1CC[C@H]2[C@@H]3CC[C@@H]4C[C@H](O)CC[C@]4(C)[C@H]3CC[C@]12C` [listing 2 of 2 here], the figures for the inhibition at 10 µM with Plasmodium falciparum [2] and with Plasmodium falciparum [4] were 97% and 90%, respectively. Besides, the T in series [5] amounted to 367 °C. Besides, the Activity entry in the series on Huh-7 and in the series with Erythrocyte was “Non-Toxic” in each case.

As for `CCN(CC)CCCC(C)Nc1ccnc2cc(Cl)ccc12.C[C@H](CCC(=O)NCC(=O)O)[C@H]1CC[C@H]2[C@@H]3[C@H](O)C[C@@H]4C[C@H](O)CC[C@]4(C)[C@H]3C[C@H](O)[C@]12C`, the inhibition at 10 µM with Plasmodium falciparum [2] worked out at 97%; in the series with Plasmodium falciparum [4], 86%. Besides, the T in series [5] came out at 361 °C. The Activity result in the series on Huh-7 and in the series with Erythrocyte was “Non-Toxic” in each case.

As to `COc1cc(NC(C)CCCN)c2ncccc2c1.C[C@H](CCC(=O)O)[C@H]1CC[C@H]2[C@@H]3[C@H](O)C[C@@H]4C[C@H](O)CC[C@]4(C)[C@H]3CC[C@]12C`, the IC50 in the series on Plasmodium falciparum [1] was found to be 380 nM. Moreover, the values for the inhibition at 10 µM in the series on Plasmodium falciparum [2] and with Plasmodium falciparum [4] were 82% and 80%, respectively. Also, the T in series [5] was 366 °C. In addition, the Activity result in the series with Huh-7 and in the series on Erythrocyte was “Non-Toxic” throughout.

`C[C@H](CCC(=O)NCCCCNc1ccnc2cc(Cl)ccc12)[C@H]1CC[C@H]2[C@@H]3[C@H](O)C[C@@H]4C[C@H](O)CC[C@]4(C)[C@H]3C[C@H](O)[C@]12C`: the IC50 in the series on Plasmodium falciparum [1] was determined as 108 nM; with Plasmodium falciparum [3], 562 nM. Moreover, the T in series [5] came out at 250 °C. Further, the outcome in the series with Plasmodium berghei was Active. Moreover, the Activity result with Huh-7 and in the series with Erythrocyte was “Non-Toxic” throughout. Also, the inhibition at 10 µM in the series with Plasmodium falciparum [4] stood at 91%.

As to `COc1cc(NC(C)CCCN)c2ncccc2c1.C[C@H](CCC(=O)O)[C@H]1CC[C@H]2[C@@H]3CC[C@@H]4C[C@H](O)CC[C@]4(C)[C@H]3C[C@H](O)[C@]12C`, the IC50 in the series on Plasmodium falciparum [1] was 600 nM. Moreover, the inhibition at 10 µM with Plasmodium falciparum [2] stood at 82%; with Plasmodium falciparum [4], 86%. Moreover, the T in series [5] was determined as 348 °C. Also, the Activity entry in the series with Huh-7 and in the series on Erythrocyte was “Non-Toxic” each time.

`CCN(CC)CCCC(C)Nc1ccnc2cc(Cl)ccc12.C[C@H](CCC(=O)O)[C@H]1CC[C@H]2[C@@H]3[C@H](O)C[C@@H]4C[C@H](O)CC[C@]4(C)[C@H]3C[C@H](O)[C@]12C`: the inhibition at 10 µM in the series with Plasmodium falciparum [2] amounted to 97%; in the series on Plasmodium falciparum [4], 88%. In addition, the T in series [5] came to 253 °C. Moreover, the Activity entry with Huh-7 and in the series with Erythrocyte was “Non-Toxic” throughout.

With `C[C@H](CCC(=O)O)[C@H]1CC[C@H]2[C@@H]3CC[C@@H]4C[C@H](O)CC[C@]4(C)[C@H]3CC[C@]12C` [LITHOCHOLIC ACID], in series [5], the T was determined as 355 °C. In addition, the Activity result in the series with Erythrocyte is on record as “Non-Toxic”. The same compound registered an inhibition at 10 µM in the series on Plasmodium falciparum [4] of 65%.

Consider `CCN(CC)CCCC(C)Nc1ccnc2cc(Cl)ccc12.C[C@H](CCC(=O)O)[C@H]1CC[C@H]2[C@@H]3CC[C@@H]4C[C@H](O)CC[C@]4(C)[C@H]3C[C@H](O)[C@]12C`, for which the inhibition at 10 µM is 97% with Plasmodium falciparum [2] and 86% in the series on Plasmodium falciparum [4]. In series [5], the T amounted to 242 °C. In addition, the Activity result in the series on Huh-7 and in the series on Erythrocyte was “Non-Toxic” each time.

Turning to `COc1cc(NC(C)CCCN)c2ncccc2c1.C[C@H](CCC(=O)NCC(=O)O)[C@H]1CC[C@H]2[C@@H]3[C@H](O)C[C@@H]4C[C@H](O)CC[C@]4(C)[C@H]3C[C@H](O)[C@]12C`, the half-inhibitory concentration (IC50) with Plasmodium falciparum [1] came to 384 nM. In addition, the inhibition at 10 µM in the series with Plasmodium falciparum [2] was 82%; in the series on Plasmodium falciparum [4] it was 81%. Besides, in series [5], the T worked out at 255 °C. Moreover, the Activity entry in the series with Huh-7 and with Erythrocyte was “Non-Toxic” in each case.

For `CCN(CC)CCCC(C)Nc1ccnc2cc(Cl)ccc12.C[C@H](CCC(=O)O)[C@H]1CC[C@H]2[C@@H]3[C@H](O)C[C@@H]4C[C@H](O)CC[C@]4(C)[C@H]3CC[C@]12C`, the inhibition at 10 µM was found to be 97% in the series with Plasmodium falciparum [2] and 87% in the series with Plasmodium falciparum [4]. For the same compound, the T in series [5] worked out at 255 °C. The Activity entry with Huh-7 and in the series with Erythrocyte was “Non-Toxic” throughout.
